Active and inactive are the calls of the source. The calls are words filed in the database; no cut-off is given here. Bounds are passed on as bounds.

Common to all, as to type: functional
A short description of assay [1]: Cytotoxicity against human CNS cancer cells after 48 hrs by coulter counting. Particulars: Cancer cell lines. The procedure, abridged:
(§1)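 NCI 60-cell-line panel covering nine tumour subpanels, tested over a 5-log dose range. Compounds were dissolved in DMSO and diluted in phosphate-buffered saline to a final DMSO below 1%. Wells held 6 × 10⁴ cells/ml and were run in duplicate. Controls contained PBS and DMSO at matching dilutions. Incubation was at 37 °C in humidified 5% CO₂. GI₅₀, TGI and LC₅₀ were reported.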

For another assay, the system named is HL-60(TB). As to the kind of experiment: Growth inhibition of human HL-60(TB) cells at 10 uM after 48 hrs by coulter counting. The following applies: HL-60, 48 h, read-out: GI. The procedure, abridged: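 Test compound was dissolved in DMSO and diluted in phosphate-buffered saline to a final DMSO level below 1%. Dilutions were plated in duplicate with cell culture at 6 × 10⁴ cells/ml. Vehicle controls held PBS and DMSO at matching dilutions. Incubation was at 37 °C, humidified, under 5% CO₂. Data were reported as percent growth of treated cells.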

The subject of another assay is MOLT-4. Nature of the assay: Growth inhibition of human MOLT4 cells at 10 uM after 48 hrs by coulter counting. Particulars: for inhibition of growth at 10 µM: MOLT-4, 48 h, read-out: GI. In a few lines:
(§2)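 Single-dose primary screen across the full NCI 60-cell-line panel. Stocks were made in DMSO and diluted in PBS to a final DMSO below 1%. Cultures at 6 × 10⁴ cells/ml were run in duplicate wells alongside PBS/DMSO vehicle controls at 37 °C in humidified 5% CO₂. Data were expressed as percent growth of treated cells.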

A further assay relates to HOP-62. Nature of the assay: Growth inhibition of human HOP62 cells at 10 uM after 48 hrs by coulter counting. In a few lines: as §2
The test system of the next assay is NCI-H23. Nature of the assay: Growth inhibition of human NCI-H23 cells at 10 uM after 48 hrs by coulter counting. Particulars: NCI-H23, 48 h, read-out: GI. In a few lines:
as §2

In a further assay the test system is NCI-H460. As to the kind of experiment: Growth inhibition of human NCI-H460 cells at 10 uM after 48 hrs by coulter counting. The procedure, abridged: as §2
A further assay deals with HT-29. As to the kind of experiment: Growth inhibition of human HT-29 cells at 10 uM after 48 hrs by coulter counting. The procedure, abridged: as §2
In the next assay the test system is KM12. Nature of the assay: Growth inhibition of human KM12 cells at 10 uM after 48 hrs by coulter counting. The procedure, abridged:
as §2

A further assay relates to SF-295. As to the kind of experiment: Growth inhibition of human SF295 cells at 10 uM after 48 hrs by coulter counting. Particulars: SF-295, 48 h, read-out: GI. In a few lines:
as §2

Another assay relates to NCI/ADR-RES. As to the kind of experiment: Growth inhibition of human NCI/ADR-RES cells at 10 uM after 48 hrs by coulter counting. The following applies: for inhibition of growth at 10 µM: read-out: GI. In a few lines: as §2
For the next assay, the system named is ACHN. Nature of the assay: Growth inhibition of human ACHN cells at 10 uM after 48 hrs by coulter counting. The following applies: for inhibition of growth at 10 µM: read-out: GI. The procedure, abridged:
as §2

The next assay has as its system MCF7. As to the kind of experiment: Growth inhibition of human MCF7 cells at 10 uM after 48 hrs by coulter counting. The following applies: MCF7, 48 h, read-out: GI. The procedure, abridged: as §2
Another assay concerns BT-549. As to the kind of experiment: Growth inhibition of human BT549 cells at 10 uM after 48 hrs by coulter counting. Particulars: BT-549, 48 h, read-out: GI. The procedure, abridged:
as §2

A further assay has as its system 786-0. Nature of the assay: Growth inhibition of human 786-0 cells at 10 uM after 48 hrs by coulter counting. The following applies: 786-0, 48 h, read-out: GI. In a few lines:
as §2

A short description of assay [2]: Cytotoxicity against human colon cancer cells after 48 hrs by coulter counting. Particulars: Cancer cell lines. The procedure, abridged:
as §1

For the compound `CCN1CC2=C(N=C3SC=C(C)N3C2c2ccc(OC)c(OC)c2)/C(=C/c2ccc(OC)c(OC)c2)C1` (configuration not stated), the results for the GI50 in assay [1] and in assay [2] were 5.7 µM and 2.1 µM, respectively. Further, the LC50 (in general, the concentration lethal to half of the exposed cells or organisms) in assay [1] was greater than 100 µM. The total growth inhibition concentration (TGI) (in general, the concentration at which net growth stops) turned out to be 40.1 µM in [1] and 5.6 µM in assay [2]. Also, the inhibition of growth at 10 µM with HL-60(TB) turned out to be 72.1%; in the assay on NCI-H23, 67.6%; in the assay on SF-295, 69.2%; with MCF7 it was 84.5%; in the assay with BT-549, 57%; with 786-0, 69.9%. The “growth inhibition (GI)” value in the assay with MOLT-4, in the assay with HOP-62, with NCI-H460, in the assay with HT-29, with KM12 and with NCI/ADR-RES was “Active” each time. Besides, in the assay on ACHN, the “growth inhibition (GI)” value is “Active”. For the same compound, the LC50 (concentration giving 50% net cell kill) in [2] is 35.3 µM.

On to `CCN1CC2=C(N=C3SC=CN3C2c2ccc(OC)cc2)/C(=C/c2ccc(OC)cc2)C1` (configuration not stated), for which the GI50 (usually the concentration at which growth is held to half of that of the control) in assay [1] is 4.7 µM; in [2], 1.7 µM. In assay [1], this compound returned an LC50 of 68.2 µM. For the same compound, the concentration for total growth inhibition (TGI) in [1] is 9.4 µM; in assay [2] it was 3.4 µM. For the same compound, the inhibition of growth at 10 µM with HL-60(TB) is 84%; in the assay with MOLT-4 it was 90.4%; in the assay on NCI-H23 it was 54.8%; in the assay with SF-295 it was 71.8%; in the assay with NCI/ADR-RES it was 76.9%; in the assay with ACHN, 83%. The inhibition of growth at 10 µM with MCF7 was 74.3%; in the assay with BT-549 it was 55.2%; in the assay on 786-0, 53.2%. Also, the “growth inhibition (GI)” value with HOP-62, with NCI-H460, with HT-29 and with KM12 was “Active” each time. Further, the LC50 (concentration giving 50% net cell kill) in [2] is 6.7 µM.

With `CCN1CC2=C(N=C3SC=CN3C2c2ccc(OC)c(OC)c2)/C(=C/c2ccc(OC)c(OC)c2)C1` (configuration not stated), the GI50 in [1] came to 3.3 µM; in assay [2], 2 µM. In assay [1], this compound had an LC50 of 82.8 µM. For the same compound, the concentration for total growth inhibition (TGI) worked out at 26.7 µM in assay [1] and 4.3 µM in [2]. In addition, the inhibition of growth at 10 µM in the assay on HL-60(TB) was 48.3%; in the assay with MOLT-4, 67.9%; in the assay with HOP-62 (HOP-62, 48 h, read-out: GI) it was 84.7%; in the assay on NCI-H23 it was 43.9%; with SF-295 it was 82.2%; in the assay with NCI/ADR-RES, 91.2%. Also, the inhibition of growth at 10 µM is 79.5% with ACHN, 80.5% in the assay on MCF7, greater than 10% with BT-549 and greater than 10% in the assay on 786-0. Also, the “growth inhibition (GI)” value in the assay with NCI-H460, in the assay with HT-29 and with KM12 was “Active” in each case. Also, the LC50 (concentration giving 50% net cell kill) in assay [2] was 29.3 µM.
